Laboratory results from publication PMC6244714 (European Journal of Drug Metabolism and Pharmacokinetics, 2018).
≈ marks a conversion by molar mass, not a printed value. Where two headings read alike, the source gives them in different places.

Columns and labels:
[1] = format: in vivo, human; details: healthy subjects
Summary of the method: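 Open-label, one-sequence, two-period crossover in healthy males and females aged 18–55 years with BMI 18.5–29.9 kg/m2. Period 1: single oral 100 mg tablet of test compound after an ≥8 h fast. Period 2: proton-pump inhibitor 40 mg once daily on Days 1–9, with test compound given 2 h after it on Day 7. Safety was assessed in all subjects dosed with test compound, using TEAE nature, frequency and severity, blood pressure, pulse, hematology, biochemistry, urinalysis and 12-lead ECG.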

CYP2C19 = details: cited from earlier work
gastric pH = details: omeprazole 40 mg once daily, healthy subjects; cited from earlier work
[2] = format: in vivo, human
[3] = ref data on file, cited from earlier work
[4] = cited from earlier work
[5] = healthy volunteers; cited from earlier work

Compound | Total number of TEAEs reported [1] | inhibitor of CYP2C19 (CYP2C19) | gastric pH (gastric pH) | AUC ([2]; human, plasma, po, 40 mg) [ng·h/mL] | mean trough ([2]; omeprazole 40 mg daily oral, Day 7 of Period 2, plasma) [ng/mL] | Overall safety and tolerability ([1]; 100 mg roxadustat alone or in combination with multiple daily oral doses of 40 mg omeprazole) | substrate for CYP2C19 (CYP2C19; background statement, no reference given) | solubility ([3]; 50 mM potassium phosphate buffer at pH 7.5) [µg/mL] | in vitro solubility ([3]; pH ~ 5) [µg/mL] | solubility ([3]; simulated gastric fluid buffer at pH 1.2) [µg/mL] | terminal elimination half-life (t½) ([4]; after a single dose) [h] | time to maximum plasma concentration ([4]; after oral administration) | impact on Cmax or AUCinf of S- or R-warfarin [5]
COc1ccc2[nH]c([S+]([O-])Cc3ncc(C)c(OC)c3C)nc2c1 (stereo not shown) [Omeprazole] | eight | inhibitor | ~ 5 | 4230 | 0.494 | – | – | – | – | – | – | – | –
Cc1nc(C(=O)NCC(=O)O)c(O)c2ccc(Oc3ccccc3)cc12 [Roxadustat] | – | – | – | – | – | safe and well tolerated | not a substrate | 3700 (≈ 10.5 mM) | 6 | 1 (≈ 0.00284 mM) | 12 to 14 | approximately 2 h | does not impact
